Experimental data published in article PMC12306972 (Analytical and bioanalytical chemistry, 2023).

Biological target: EcCATI (type I chloramphenicol acetyltransferase) (Escherichia coli, UniProt P62577)
Test: Direct ESI-MS
Format: binding
Settings: for Cooperativity factor α: second ligand of the same type binding to EcCATI:1Ligand; for Cooperativity factor β: third ligand of the same type binding to EcCATI:2Ligands
How it was run: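 Recombinant E. coli type I CAT (Rosetta2 BL21 DE3; heat step, anion-exchange, gel filtration) desalted into 200 mM ammonium acetate pH ~7.0 and mixed with ligand freshly prepared in the same buffer. Trimer at ~10 μM final, with the protein:ligand ratio varied by ligand. Nano-ESI on a Q-TWIMS-TOF under native-preserving settings. Bound/free abundance ratios were fitted to a stepwise three-site model giving intrinsic Kd, α and β. Values are mean ± SD.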

Sequence of EcCATI (type I chloramphenicol acetyltransferase) (P62577 whole entry, looked up): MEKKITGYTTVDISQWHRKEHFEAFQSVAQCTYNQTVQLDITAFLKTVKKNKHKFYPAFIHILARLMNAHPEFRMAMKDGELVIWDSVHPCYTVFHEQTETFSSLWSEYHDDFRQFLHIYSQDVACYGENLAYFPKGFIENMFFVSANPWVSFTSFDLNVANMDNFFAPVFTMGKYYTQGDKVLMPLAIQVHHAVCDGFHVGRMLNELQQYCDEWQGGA

SMILES	Cooperativity factor α	Cooperativity factor β
O=C(N[C@H](CO)[C@H](O)c1ccc([N+](=O)[O-])cc1)C(Cl)Cl [Chl, chloramphenicol]	0.5	0.2
CCSCCNC(=O)CCNC(=O)[C@H](O)C(C)(C)COP(=O)(O)OP(=O)(O)OC[C@H]1O[C@@H](n2cnc3c(N)ncnc32)[C@H](O)[C@@H]1OP(=O)(O)O [S-Et-CoA, S-ethyl-CoA]	0.8	0.5
